Assay type in all cases: cell-based
The target of experiment [1] is Toll-like receptor 5 (Homo sapiens) (UniProt O60602). Kind of experiment: Inhibition of human TLR5 expressed in HEK-Blue cells assessed as inhibition of flagellin-induced NF-kappaB activation at 20 uM measured after 24 hrs by quanti-blue based SEAP reporter gene assay. The method, boiled down: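 HEK-Blue SEAP format: 4 × 10⁴ cells/well in DMEM with ligand plus compound, 24 h at 37 °C. Supernatant mixed with QUANTI-Blue up to 1 h, then A620 read. Ligands: Pam3CSK4 100 ng/mL (TLR1/2), Pam2CSK4 100 ng/mL (TLR2/6), poly(I:C) 5 µg/mL (TLR3), LPS 20 ng/mL (TLR4), flagellin 50 ng/mL (TLR5), R848 1 µg/mL (TLR7), R848 2 µg/mL (TLR8), ODN2006 0.5 µM (TLR9). Mean ± s.d.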
A general note: A reporter such as luciferase makes a cellular process visible.

Experiment [2] addresses T1, Toll-like receptor 8 (Homo sapiens) (UniProt Q9NR97).
T1 sequence (whole entry): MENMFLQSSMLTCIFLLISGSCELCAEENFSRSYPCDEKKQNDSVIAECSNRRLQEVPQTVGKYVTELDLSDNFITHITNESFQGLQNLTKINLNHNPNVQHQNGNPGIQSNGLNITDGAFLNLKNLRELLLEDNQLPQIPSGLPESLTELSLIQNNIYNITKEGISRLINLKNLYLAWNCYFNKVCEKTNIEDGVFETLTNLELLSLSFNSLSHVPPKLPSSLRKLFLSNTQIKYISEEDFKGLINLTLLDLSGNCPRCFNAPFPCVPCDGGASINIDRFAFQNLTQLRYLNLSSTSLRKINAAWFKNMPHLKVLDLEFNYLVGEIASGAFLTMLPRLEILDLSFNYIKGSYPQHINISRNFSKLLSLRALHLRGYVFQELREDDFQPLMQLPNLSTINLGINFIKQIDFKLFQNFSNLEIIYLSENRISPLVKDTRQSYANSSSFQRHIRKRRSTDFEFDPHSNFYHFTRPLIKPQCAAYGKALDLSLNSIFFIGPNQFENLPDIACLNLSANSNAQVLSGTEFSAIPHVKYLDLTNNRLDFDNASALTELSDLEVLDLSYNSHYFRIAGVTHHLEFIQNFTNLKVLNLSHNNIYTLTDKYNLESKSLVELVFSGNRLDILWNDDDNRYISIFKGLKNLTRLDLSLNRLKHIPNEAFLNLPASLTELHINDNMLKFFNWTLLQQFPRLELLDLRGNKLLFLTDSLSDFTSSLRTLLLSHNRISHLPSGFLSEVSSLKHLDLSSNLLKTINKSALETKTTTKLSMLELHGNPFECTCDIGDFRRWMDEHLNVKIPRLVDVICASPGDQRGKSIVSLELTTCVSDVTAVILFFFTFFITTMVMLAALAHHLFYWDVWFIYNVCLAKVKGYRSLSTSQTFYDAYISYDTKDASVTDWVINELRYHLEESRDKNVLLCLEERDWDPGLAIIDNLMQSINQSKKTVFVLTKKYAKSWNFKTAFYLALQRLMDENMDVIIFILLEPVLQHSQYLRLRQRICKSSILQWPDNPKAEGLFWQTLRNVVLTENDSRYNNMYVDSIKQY
Kind of experiment: Inhibition of human TLR8 expressed in HEK-Blue cells assessed as inhibition of ssRNA06-induced NF-kappaB activation measured after 24 hrs by quanti-blue based SEAP reporter gene assay. The procedure, abridged: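 HEK-Blue TLR8 cells, 4 × 10⁴/well, stimulated with ssRNA06 in the presence of varying compound concentrations for 24 h at 37 °C. SEAP read with QUANTI-Blue at 620 nm. Normalized so ligand-treated cells are 100% activation and untreated cells 0%.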

Experiment [3] has as its target T1, Toll-like receptor 8 (Homo sapiens). Kind of experiment: Inhibition of TLR8 in human monocytes assessed as reduction in R848-induced p65 nuclear translocation up to 5 uM measured after 2 hrs by Western blot analysis. The method, boiled down: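 Monocyte cell lines, 2 × 10⁶/well, differentiated with PMA 100 ng/mL for 24 h. After washes, cells in unsupplemented RPMI received R848 1 µg/mL with varying compound concentrations for 2 h. Nuclear/cytoplasmic fractions extracted and resolved on 10% SDS-PAGE. Blots probed for p65, TRAF3 and p-IRAK4 (1:1000); lamin A/C (nuclear) and β-actin (cytoplasmic) as loading controls.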

For experiment [4] the target is unchanged. Kind of experiment: (§1) Inhibition of human TLR8 expressed in HEK-Blue cells assessed as inhibition of R848-induced NF-kappaB activation measured after 24 hrs by quanti-blue based SEAP reporter gene assay.
In another experiment the target is T2, Toll-like receptor 8 (Homo sapiens, UniProt Q9NR97).
T2 sequence (Q9NR97 whole entry): T1 sequence (whole entry)
Described as §1.

In experiment [5] the target is T1, Toll-like receptor 8 (Homo sapiens). Kind of experiment: Inhibition of human TLR8 expressed in HEK-Blue cells assessed as inhibition of R848-induced TNFalpha mRNA level at 1 uM measured after 8 hrs by Trizol reagent based qRT-PCR analysis. The procedure, abridged: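 RT-qPCR: HEK-Blue TLR8 cells seeded at 1 × 10⁶/well and grown 24 h, then switched to serum-free medium. Treated with R848 4 µg/mL ± compound 1 µM for 8 h. Total RNA extracted with TRIzol, reverse transcribed, TNF-α and IL-8 mRNA quantified. Three independent biological replicates, mean ± s.d.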
(Quantitative PCR measures a nucleic acid by following its amplification.)

The target is the same in experiment [6]. Kind of experiment: Inhibition of TLR8 in human monocytes assessed as reduction in R848-induced IL1beta production measured after 24 hrs by ELISA. The method, boiled down:
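Human monocyte cell lines in RPMI 1640 with 10% FBS and 0.05 mM 2-mercaptoethanol, 1 × 10⁶/well, 24 h. After PBS washes, fresh RPMI added with R848 1 µg/mL and varying compound concentrations for 24 h. Supernatant TNF-α, IL-6 and IL-1β measured by ELISA.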

Molecules are shown by their SMILES. Activity calls are given as the source filed them. The calls are words filed in the database; no cut-off is given here.

In general, IC50 refers to the concentration that gives 50% inhibition.

Sequence of Toll-like receptor 5 (Homo sapiens) (O60602 whole entry): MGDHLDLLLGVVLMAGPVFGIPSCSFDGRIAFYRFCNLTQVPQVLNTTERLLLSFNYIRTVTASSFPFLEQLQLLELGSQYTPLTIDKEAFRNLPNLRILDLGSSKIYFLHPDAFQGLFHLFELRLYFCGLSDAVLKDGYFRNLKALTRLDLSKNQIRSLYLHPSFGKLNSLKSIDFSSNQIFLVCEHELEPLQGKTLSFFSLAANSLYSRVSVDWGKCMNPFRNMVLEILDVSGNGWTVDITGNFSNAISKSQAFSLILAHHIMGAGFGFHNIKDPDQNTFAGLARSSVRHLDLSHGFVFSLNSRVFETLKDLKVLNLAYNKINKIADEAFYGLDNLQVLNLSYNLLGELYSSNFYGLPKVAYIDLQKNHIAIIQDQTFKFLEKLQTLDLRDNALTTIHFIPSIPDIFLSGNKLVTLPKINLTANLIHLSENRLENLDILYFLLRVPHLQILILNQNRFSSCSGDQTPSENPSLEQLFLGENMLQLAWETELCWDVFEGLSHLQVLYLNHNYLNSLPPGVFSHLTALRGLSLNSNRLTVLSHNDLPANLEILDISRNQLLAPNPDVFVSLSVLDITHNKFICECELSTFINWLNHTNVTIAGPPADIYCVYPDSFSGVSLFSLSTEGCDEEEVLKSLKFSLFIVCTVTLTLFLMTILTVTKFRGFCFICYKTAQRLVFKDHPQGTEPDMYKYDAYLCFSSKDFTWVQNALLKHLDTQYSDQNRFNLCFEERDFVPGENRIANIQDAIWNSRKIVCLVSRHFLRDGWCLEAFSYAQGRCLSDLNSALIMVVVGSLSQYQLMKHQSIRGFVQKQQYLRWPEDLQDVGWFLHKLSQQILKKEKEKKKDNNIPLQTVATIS

For the compound `CSc1nnc(CCCO)n1-c1cc(C)c(C)c(C)c1`, the inhibition result in experiment [1] is “inactive”. Besides, the inhibition entry in experiment [2], in experiment [4] and in experiment [6] was “Dose-dependent effect” throughout. In addition, the inhibition entry in experiment [3] and in experiment [5] was “Active” in each case. Moreover, the IC50 at Toll-like receptor 8 was 0.03 µM.

These data come from ChEMBL document CHEMBL4354873, “Rationally Designed Small-Molecule Inhibitors Targeting an Unconventional Pocket on the TLR8 Protein-Protein Interface” (J Med Chem, 2020).
